Measured values from ChEMBL document CHEMBL1629532, “Design, synthesis, and structure-activity relationships of 3-ethynyl-1H-indazoles as inhibitors of the phosphatidylinositol 3-kinase signaling pathway” (J Med Chem, 2010).
The source made the active and inactive calls. The rule behind the calls is not given here.

What was measured:
[1] = system: Platelet-derived growth factor receptor alpha (Homo sapiens), P16234 [T674I]; test: Inhibition of PDGFRA T674I mutant at 10 uM
[2] = molecular target: Receptor-type tyrosine-protein kinase FLT3 (Homo sapiens) (UniProt P36888); test: Inhibition of FLT3 at 10 uM
Plasma = test: Metabolic stability in rat plasma assessed as compound remaining at 1 uM after 60 mins by Lc/Ms method; type: ADME, cell-free; settings: 1 h
In short: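 Compound at 1 µM (2.5% DMSO final) in fresh rat plasma at 37 °C. Stopped at 0, 30 and 60 min with two volumes methanol plus internal standard, then LC-MS. Percent parent remaining relative to 0 min, from peak area ratios to internal standard. Duplicate runs, with a plasma-labile positive control.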

[3] = molecular target: Inhibitor of nuclear factor kappa-B kinase subunit alpha (Homo sapiens) (UniProt O15111); test: Inhibition of IKKalpha at 10 uM
Inhibitor of nuclear factor kappa-B kinase subunit alpha (Homo sapiens), sequence (O15111 whole entry): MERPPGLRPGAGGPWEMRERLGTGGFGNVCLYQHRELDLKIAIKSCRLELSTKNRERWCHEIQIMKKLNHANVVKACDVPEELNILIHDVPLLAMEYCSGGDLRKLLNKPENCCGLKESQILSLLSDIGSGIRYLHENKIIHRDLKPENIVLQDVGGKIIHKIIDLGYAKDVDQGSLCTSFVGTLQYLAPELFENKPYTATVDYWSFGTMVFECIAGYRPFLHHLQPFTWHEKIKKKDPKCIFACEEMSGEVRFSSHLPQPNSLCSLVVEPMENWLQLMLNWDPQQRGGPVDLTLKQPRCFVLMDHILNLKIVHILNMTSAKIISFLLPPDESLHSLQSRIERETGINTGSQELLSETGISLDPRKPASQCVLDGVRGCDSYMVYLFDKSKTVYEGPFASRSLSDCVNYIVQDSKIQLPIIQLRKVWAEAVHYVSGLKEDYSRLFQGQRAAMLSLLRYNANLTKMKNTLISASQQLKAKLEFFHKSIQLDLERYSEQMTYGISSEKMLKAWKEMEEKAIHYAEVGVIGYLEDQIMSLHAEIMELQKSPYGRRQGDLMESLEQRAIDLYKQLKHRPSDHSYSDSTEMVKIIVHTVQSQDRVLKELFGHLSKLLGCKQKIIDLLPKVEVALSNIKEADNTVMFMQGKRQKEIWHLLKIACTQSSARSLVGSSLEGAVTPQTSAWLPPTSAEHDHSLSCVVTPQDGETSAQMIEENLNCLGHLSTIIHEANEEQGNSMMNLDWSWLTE

[4] = molecular target: Tyrosine-protein kinase SYK (Homo sapiens) (UniProt P43405); test: Inhibition of SYK at 10 uM
[5] = molecular target: T1, 3-phosphoinositide-dependent protein kinase 1 (Homo sapiens, UniProt O15530); test: Inhibition of PDK1 by Z'-LYTE kinase activity assay
T1 sequence (O15530 whole entry): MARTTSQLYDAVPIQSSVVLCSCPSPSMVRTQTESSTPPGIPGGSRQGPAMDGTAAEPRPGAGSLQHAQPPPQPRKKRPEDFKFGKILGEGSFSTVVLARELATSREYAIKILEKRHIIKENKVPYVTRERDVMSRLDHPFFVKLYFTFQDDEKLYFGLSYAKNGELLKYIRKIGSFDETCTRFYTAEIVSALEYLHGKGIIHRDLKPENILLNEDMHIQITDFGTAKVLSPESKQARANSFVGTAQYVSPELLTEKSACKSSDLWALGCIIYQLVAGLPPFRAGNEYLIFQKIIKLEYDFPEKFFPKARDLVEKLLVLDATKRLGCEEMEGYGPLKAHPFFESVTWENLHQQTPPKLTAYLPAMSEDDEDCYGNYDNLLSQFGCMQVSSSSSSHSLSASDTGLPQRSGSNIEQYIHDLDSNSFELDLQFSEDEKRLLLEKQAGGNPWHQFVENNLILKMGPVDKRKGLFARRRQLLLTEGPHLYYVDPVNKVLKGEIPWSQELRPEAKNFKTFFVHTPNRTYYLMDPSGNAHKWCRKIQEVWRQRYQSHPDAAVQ

[6] = Inhibition of DNA-PK at 10 uM
[7] = system: Receptor-type tyrosine-protein kinase FLT3 (Homo sapiens), P36888 [D835Y]; test: Inhibition of FLT3 D835Y mutant at 10 uM
[8] = system: Proto-oncogene tyrosine-protein kinase receptor Ret (Homo sapiens), P07949 [V804L]; test: Inhibition of RET V804L mutant at 10 uM
Proto-oncogene tyrosine-protein kinase receptor Ret (Homo sapiens), P07949 [V804L], sequence (P07949 whole entry V804L): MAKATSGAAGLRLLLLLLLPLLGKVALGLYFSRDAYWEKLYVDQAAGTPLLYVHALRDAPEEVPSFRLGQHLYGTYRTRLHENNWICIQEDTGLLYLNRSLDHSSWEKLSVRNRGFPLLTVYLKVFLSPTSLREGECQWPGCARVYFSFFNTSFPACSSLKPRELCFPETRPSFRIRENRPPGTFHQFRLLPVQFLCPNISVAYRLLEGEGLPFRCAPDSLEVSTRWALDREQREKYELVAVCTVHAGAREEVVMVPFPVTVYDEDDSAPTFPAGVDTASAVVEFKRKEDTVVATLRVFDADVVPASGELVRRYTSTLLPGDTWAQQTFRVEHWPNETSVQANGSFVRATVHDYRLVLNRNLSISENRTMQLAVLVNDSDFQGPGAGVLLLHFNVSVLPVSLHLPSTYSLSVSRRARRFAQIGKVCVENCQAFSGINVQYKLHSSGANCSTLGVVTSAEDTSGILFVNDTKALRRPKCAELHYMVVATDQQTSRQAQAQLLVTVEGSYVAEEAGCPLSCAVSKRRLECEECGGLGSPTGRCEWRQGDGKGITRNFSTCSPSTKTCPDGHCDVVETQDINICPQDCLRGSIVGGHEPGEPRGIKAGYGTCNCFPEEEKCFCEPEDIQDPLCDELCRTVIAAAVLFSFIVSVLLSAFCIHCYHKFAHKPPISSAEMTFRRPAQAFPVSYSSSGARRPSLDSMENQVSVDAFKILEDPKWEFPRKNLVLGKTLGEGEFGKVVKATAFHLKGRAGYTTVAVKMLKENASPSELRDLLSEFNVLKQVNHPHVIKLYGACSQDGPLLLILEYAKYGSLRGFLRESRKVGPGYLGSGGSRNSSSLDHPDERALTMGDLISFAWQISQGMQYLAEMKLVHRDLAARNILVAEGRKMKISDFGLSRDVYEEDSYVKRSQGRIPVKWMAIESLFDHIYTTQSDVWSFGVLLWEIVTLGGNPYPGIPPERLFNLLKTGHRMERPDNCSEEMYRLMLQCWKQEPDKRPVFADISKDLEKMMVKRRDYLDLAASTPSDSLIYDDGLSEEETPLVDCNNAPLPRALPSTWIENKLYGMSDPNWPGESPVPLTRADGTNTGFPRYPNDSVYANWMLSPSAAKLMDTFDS

MCF7 = test: Growth inhibition of human MCF7 cells after 72 hrs by ATPlite assay; type: functional; settings: MCF7, 72 h
In short: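 Cells seeded at about 3000 per well, grown 24 h, then given fresh medium and test compound in triplicate at 0.5 to 100µM in DMSO (0.5% final). Exposure 72 h at 37 °C, 5% CO₂. Viability measured by ATPlite luminescence and normalized to DMSO-treated controls. GI50 obtained by curve fitting. HeLa cultured in DMEM/10% FBS; MCF7, MDA-MB-231 and PC3 cultured in RPMI+GlutaMAX/10% FBS.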

U-87MG ATCC = test: Growth inhibition of human U87 cells grown as spheroids assessed reduction in decrease in spheroid volumes reated consecutively for 6 days by hanging drop method; type: functional, cell-based
In short: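 U87 glioblastoma spheroids formed by hanging drop, 200 cells per 20 µl drop, inverted for 5 days in a humidity chamber. Spheroids moved onto 1% low-melt agarose-coated wells. Compound or DMSO added every 24 h for 6 days. Volume (µm³) calculated from length and width measured with an optical micrometer. Four independent experiments.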

[9] = molecular target: Interleukin-1 receptor-associated kinase 1 (Homo sapiens) (UniProt P51617); test: Inhibition of IRAK1 at 10 uM
[10] = molecular target: Tyrosine-protein kinase ABL1 (Homo sapiens) (UniProt P00519); test: Inhibition of ABL1 […] mutant at 10 uM
[11] = molecular target: MAP/microtubule affinity-regulating kinase 4 (Homo sapiens) (UniProt Q96L34); test: Inhibition of MARK4 at 10 uM
[12] = molecular target: NT-3 growth factor receptor (Homo sapiens) (UniProt Q16288); test: Inhibition of NTRK3 at 10 uM
[13] = molecular target: Misshapen-like kinase 1 (Homo sapiens) (UniProt Q8N4C8); test: Inhibition of MINK1 at 10 uM
Misshapen-like kinase 1 (Homo sapiens), sequence (Q8N4C8 whole entry, looked up): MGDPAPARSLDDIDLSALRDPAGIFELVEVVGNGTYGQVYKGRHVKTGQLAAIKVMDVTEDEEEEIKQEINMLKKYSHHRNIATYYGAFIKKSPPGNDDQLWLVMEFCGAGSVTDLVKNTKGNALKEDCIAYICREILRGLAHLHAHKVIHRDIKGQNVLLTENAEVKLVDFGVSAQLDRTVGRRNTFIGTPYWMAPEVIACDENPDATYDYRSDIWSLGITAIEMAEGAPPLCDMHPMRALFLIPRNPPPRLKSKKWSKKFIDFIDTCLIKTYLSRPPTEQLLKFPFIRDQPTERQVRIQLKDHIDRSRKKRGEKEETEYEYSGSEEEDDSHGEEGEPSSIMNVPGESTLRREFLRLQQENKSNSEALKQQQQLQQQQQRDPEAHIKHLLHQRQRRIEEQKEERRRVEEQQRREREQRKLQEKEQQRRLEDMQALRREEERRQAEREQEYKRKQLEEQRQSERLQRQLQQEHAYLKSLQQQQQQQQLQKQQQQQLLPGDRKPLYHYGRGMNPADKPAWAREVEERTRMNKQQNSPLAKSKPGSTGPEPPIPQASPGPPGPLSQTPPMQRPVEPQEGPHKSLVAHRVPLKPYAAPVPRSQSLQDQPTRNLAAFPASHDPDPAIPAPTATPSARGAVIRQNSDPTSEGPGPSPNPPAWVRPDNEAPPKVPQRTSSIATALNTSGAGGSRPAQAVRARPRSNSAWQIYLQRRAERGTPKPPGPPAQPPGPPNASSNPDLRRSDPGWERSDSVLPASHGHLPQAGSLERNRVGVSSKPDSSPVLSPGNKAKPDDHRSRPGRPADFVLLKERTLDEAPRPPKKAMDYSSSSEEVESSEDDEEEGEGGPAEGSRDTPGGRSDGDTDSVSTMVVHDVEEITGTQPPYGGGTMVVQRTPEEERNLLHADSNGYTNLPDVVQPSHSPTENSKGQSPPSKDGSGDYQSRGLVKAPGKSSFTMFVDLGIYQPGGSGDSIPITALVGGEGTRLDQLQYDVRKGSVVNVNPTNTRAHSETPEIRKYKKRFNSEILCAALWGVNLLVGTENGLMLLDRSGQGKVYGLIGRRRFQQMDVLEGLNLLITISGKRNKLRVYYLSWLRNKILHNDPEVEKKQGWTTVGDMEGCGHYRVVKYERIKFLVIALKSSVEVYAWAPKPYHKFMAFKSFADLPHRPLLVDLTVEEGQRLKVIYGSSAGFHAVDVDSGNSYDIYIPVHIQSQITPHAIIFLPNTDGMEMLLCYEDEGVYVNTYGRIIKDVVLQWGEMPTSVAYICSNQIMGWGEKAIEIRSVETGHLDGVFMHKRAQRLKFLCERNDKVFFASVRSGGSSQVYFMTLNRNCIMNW

[14] = molecular target: Maternal embryonic leucine zipper kinase (Homo sapiens) (UniProt Q14680); test: Inhibition of MELK at 10 uM
[15] = molecular target: NUAK family SNF1-like kinase 1 (Homo sapiens) (UniProt O60285); test: Inhibition of NUAK1 at 10 uM
Liver microsomes = test: Metabolic stability in rat liver microsomes; type: ADME, Microsome
In short: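 Rat liver microsomes (1 mg/ml protein) with 4µM compound in 50mM phosphate pH 7.2. Pre-incubated 5 min at 37.5 °C, then started with 2mM NADPH and run 1 h. Samples taken every 15 min, quenched in methanol with internal standard, analyzed by LC-MS. Duplicate runs alongside two control compounds of known half-life. Half-life reported.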

[16] = molecular target: Mitogen-activated protein kinase 8 (Homo sapiens) (UniProt P45983); test: Inhibition of JNK1 at 10 uM
Mitogen-activated protein kinase 8 (Homo sapiens), sequence (P45983 whole entry): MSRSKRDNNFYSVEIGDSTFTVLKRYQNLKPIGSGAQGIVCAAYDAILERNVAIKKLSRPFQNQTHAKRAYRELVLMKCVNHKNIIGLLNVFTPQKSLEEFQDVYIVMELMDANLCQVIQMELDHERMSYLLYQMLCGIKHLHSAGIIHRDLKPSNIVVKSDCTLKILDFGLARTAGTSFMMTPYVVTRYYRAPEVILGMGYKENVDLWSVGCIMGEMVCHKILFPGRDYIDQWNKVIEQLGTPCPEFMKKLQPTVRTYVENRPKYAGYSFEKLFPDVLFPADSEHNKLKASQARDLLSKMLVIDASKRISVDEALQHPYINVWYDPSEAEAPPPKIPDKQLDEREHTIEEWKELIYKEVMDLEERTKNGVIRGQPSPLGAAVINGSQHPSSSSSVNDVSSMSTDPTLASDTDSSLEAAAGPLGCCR

Platelet-derived growth factor receptor alpha (Homo sapiens), P16234 [T674I], sequence (P16234 whole entry T674I): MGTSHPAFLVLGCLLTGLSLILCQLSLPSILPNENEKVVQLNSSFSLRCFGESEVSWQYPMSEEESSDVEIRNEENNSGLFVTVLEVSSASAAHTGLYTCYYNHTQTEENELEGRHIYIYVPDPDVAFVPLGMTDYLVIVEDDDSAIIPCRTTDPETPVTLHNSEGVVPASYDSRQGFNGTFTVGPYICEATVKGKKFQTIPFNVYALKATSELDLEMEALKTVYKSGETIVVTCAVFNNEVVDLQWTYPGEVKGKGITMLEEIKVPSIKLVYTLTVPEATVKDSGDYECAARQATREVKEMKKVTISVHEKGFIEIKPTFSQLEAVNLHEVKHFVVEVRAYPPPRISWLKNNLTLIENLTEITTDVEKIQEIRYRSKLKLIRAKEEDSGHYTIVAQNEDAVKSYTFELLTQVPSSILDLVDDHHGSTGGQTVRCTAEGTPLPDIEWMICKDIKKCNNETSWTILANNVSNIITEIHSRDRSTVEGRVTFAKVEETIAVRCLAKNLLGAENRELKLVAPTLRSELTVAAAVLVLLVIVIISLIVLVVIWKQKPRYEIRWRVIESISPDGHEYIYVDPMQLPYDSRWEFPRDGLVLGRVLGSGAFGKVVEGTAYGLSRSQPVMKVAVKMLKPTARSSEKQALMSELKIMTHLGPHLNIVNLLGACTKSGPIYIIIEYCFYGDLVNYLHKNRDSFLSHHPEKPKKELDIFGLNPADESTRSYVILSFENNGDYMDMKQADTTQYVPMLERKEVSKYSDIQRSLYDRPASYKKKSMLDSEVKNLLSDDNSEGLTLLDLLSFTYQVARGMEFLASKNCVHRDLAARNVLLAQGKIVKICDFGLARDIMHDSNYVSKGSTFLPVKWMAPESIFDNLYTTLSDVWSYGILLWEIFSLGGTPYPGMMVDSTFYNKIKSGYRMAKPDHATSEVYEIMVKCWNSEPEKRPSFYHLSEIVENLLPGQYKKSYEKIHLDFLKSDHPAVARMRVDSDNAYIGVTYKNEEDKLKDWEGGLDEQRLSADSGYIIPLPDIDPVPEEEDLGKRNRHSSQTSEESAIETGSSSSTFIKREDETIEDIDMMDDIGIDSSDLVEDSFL

Question: Which inhibition [1] does the source give for `C(#Cc1n[nH]c2ccccc12)c1ccncc1` here?
Answer: > 50%

Question: And the inhibition [2]?
Answer: > 50%

Question: What about the Stability (Plasma) of the same molecule?
Answer: 97%

Question: And the inhibition [3]?
Answer: > 50%

Question: What about the inhibition [4] of the same molecule?
Answer: > 50%

Question: What about the IC50 [5] of the same molecule?
Answer: 3.87 µM

Question: And the inhibition [6]?
Answer: > 50%

Question: And the inhibition [7]?
Answer: > 50%

Question: And the inhibition [8]?
Answer: > 50%

Question: What about the GI50 (MCF7) of the same molecule?
Answer: 2.58 µM

Question: What about the “growth inhibition (GI)” value (U-87MG ATCC) of the same molecule?
Answer: Active

Question: What about the inhibition [9] of the same molecule?
Answer: > 50%

Question: And the inhibition [10]?
Answer: > 50%

Question: And the inhibition [11]?
Answer: > 50%

Question: And the inhibition [12]?
Answer: > 50%

Question: What about the inhibition [13] of the same molecule?
Answer: > 50%

Question: What about the inhibition [14] of the same molecule?
Answer: > 50%

Question: And the inhibition [15]?
Answer: > 50%

Question: And the t1/2 (Liver microsomes)?
Answer: 35 min

Question: What about the inhibition [16] of the same molecule?
Answer: > 50%
